Measurements: ChEMBL document CHEMBL1177854, “Synthesis of bile acid derivatives and in vitro cytotoxic activity with pro-apoptotic process on multiple myeloma (KMS-11), glioblastoma multiforme (GBM), and colonic carcinoma (HCT-116) human cell lines” (Eur J Med Chem, 2010)
Activity calls are given as the source filed them. No cut-off for these calls is given here.

Assays:
[1] = tested on: GBM; test: Cytotoxicity against human GBM cells after 24 hrs by neutral red uptake assay; assay type: functional, cell-based
How it was run: (§1)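 GBM-12 (brain tumour line), KMS-11 myeloma or HCT-116 colon carcinoma cells exposed to compound for 24 h; viability read by neutral red uptake. IC50 taken from dose-response curves; mean of three experiments ± standard error.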

[2] = Lipophilicity, log P of the compound; assay type: physicochemical; settings: octanol/water
How it was run: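 Log P calculated in silico with the ALogP program; not measured experimentally.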

[3] = tested on: HCT-116; test: Cytotoxicity against human HCT116 cells after 24 hrs by neutral red uptake assay; assay type: functional, cell-based; settings: HCT-116, 24 h; how it was run: as §1
[4] = Cytotoxicity against human KMS11 cells after 24 hrs by neutral red uptake assay; assay type: functional, cell-based; settings: KMS-11, 24 h; how it was run: as §1
[5] = tested on: KMS-11; test: Induction of apoptosis in human KMS11 cells assessed as dead cells at 20 uM after 24 hrs using annexin V stain by FACSCalibur flow cytometry; assay type: functional
How it was run: (§2)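 Cells were exposed to compound for 24 h alongside untreated control cultures. They were then labelled with FITC-conjugated annexin V to mark early apoptosis. The percentage of apoptotic cells was read by flow cytometry.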

[6] = tested on: HCT-116; test: Induction of apoptosis in human HCT116 cells assessed as dead cells at 20 uM after 24 hrs using annexin V stain by FACSCalibur flow cytometry; assay type: functional; how it was run: as §2
[7] = tested on: GBM; test: Induction of apoptosis in human GBM cells assessed as dead cells at 20 uM after 24 hrs using annexin V stain by FACSCalibur flow cytometry; assay type: functional
[8] = tested on: KMS-11; test: Induction of apoptosis in human KMS11 cells assessed as apoptotic nuclei at 40 uM after 24 hrs by microscopy relative to control; assay type: functional
[9] = tested on: KMS-11; test: Induction of apoptosis in human KMS11 cells assessed as apoptotic nuclei at 20 uM after 24 hrs by microscopy relative to control; assay type: functional
[10] = tested on: KMS-11; test: Induction of apoptosis in human KMS11 cells assessed as DNA fragmentation after 48 hrs; assay type: functional, cell-based
How it was run: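 KMS-11 cultures treated for 48 h; culture supernatants run on agarose gel electrophoresis against a 100 bp DNA ladder to detect DNA fragmentation.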

[11] = tested on: KMS-11; test: Induction of apoptosis in human KMS11 cells assessed as apoptotic nuclei at 10 uM after 24 hrs by microscopy relative to control; assay type: functional

Row | Structure (SMILES) | IC50 [1] | logP [2] | IC50 [3] | IC50 [4] | Activity [5] | Activity [6] | Activity [7] | Activity [8] | Activity [9] | Activity [10] | Activity [11] | logP ([2]; read-out: logP)
1 | C[C@H](CCC(=O)O)[C@H]1CC[C@H]2[C@@H]3[C@@H](O)C[C@@H]4C[C@H](O)CC[C@]4(C)[C@H]3CC[C@]12C [URSODIOL] | > 50 µM | 4.014 | > 50 µM | > 50 µM | – | – | – | – | – | – | – | –
2 | C[C@H](CCC(=O)N1CCN(C/C=C/c2ccccc2)CC1)[C@H]1CC[C@H]2[C@@H]3[C@@H](O)C[C@@H]4C[C@H](O)CC[C@]4(C)[C@H]3CC[C@]12C | 24.7 µM | – | 31.4 µM | 28.1 µM | 96% | 45% | 78% | 35% | 59% | Active | 84% | 5.81
3 | C[C@H](CCC(=O)N1CCN(C/C=C/c2ccccc2)CC1)[C@H]1CC[C@H]2[C@@H]3[C@H](O)C[C@@H]4C[C@H](O)CC[C@]4(C)[C@H]3CC[C@]12C | 16.5 µM | – | 18.5 µM | 8.5 µM | – | – | – | – | – | – | – | 5.81
4 | C[C@H](CCC(=O)O)[C@H]1CC[C@H]2[C@@H]3[C@H](O)C[C@@H]4C[C@H](O)CC[C@]4(C)[C@H]3CC[C@]12C [CHENODIOL] | > 50 µM | 4.014 | > 50 µM | > 50 µM | – | – | – | – | – | – | – | –
5 | C[C@H](CCC(=O)O)[C@H]1CC[C@H]2[C@@H]3[C@H](O)C[C@@H]4C[C@H](O)CC[C@]4(C)[C@H]3C[C@H](O)[C@]12C [CHOLIC ACID] | > 50 µM | 2.912 | > 50 µM | > 50 µM | – | – | – | – | – | – | – | –
6 | C[C@H](CCC(=O)NN1CCN(C)CC1)[C@H]1CC[C@H]2[C@@H]3[C@H](O)C[C@@H]4C[C@H](O)CC[C@]4(C)[C@H]3CC[C@]12C | ≥ 50 µM | – | > 50 µM | ≥ 50 µM | – | – | – | – | – | – | – | 3.26
7 | C[C@H](CCC(=O)NN1CCN(C)CC1)[C@H]1CC[C@H]2[C@@H]3[C@H](O)C[C@@H]4C[C@H](O)CC[C@]4(C)[C@H]3C[C@H](O)[C@]12C | > 50 µM | – | > 50 µM | > 50 µM | – | – | – | – | – | – | – | 2.16
8 | C[C@H](CCC(=O)NN1CCN(C)CC1)[C@H]1CC[C@H]2[C@@H]3[C@@H](O)C[C@@H]4C[C@H](O)CC[C@]4(C)[C@H]3CC[C@]12C | > 50 µM | – | > 50 µM | > 50 µM | – | – | – | – | – | – | – | 3.26
9 | C[C@H](CCC(=O)N1CCN(C/C=C/c2ccccc2)CC1)[C@H]1CC[C@H]2[C@@H]3[C@H](O)C[C@@H]4C[C@H](O)CC[C@]4(C)[C@H]3C[C@H](O)[C@]12C | > 50 µM | – | > 50 µM | > 50 µM | – | – | – | – | – | – | – | 4.71
